# Data reported in ChEMBL document CHEMBL1124761, “Polyamine analogues with antitumor activity” (J Med Chem, 1990).
# Active and inactive are the calls of the source. The rule behind the calls is not given here.
# Legend:
# [1] = Tested for in vitro half life period against polyamine oxidase after intraperitoneal administration; type: ADME; conditions: ip
# [2] = system: L1210; test: Tested for the T/C (survival time treated/survival time control x 100) after intraperitoneal administration of 50 mg/Kg in 10 E 5 L1210 cells on day 0; not active; type: functional; conditions: Mus musculus
# [3] = system: L1210; test: Effect of 25 mg/kg putrescine coadministered with 25 mg/kg compound on the tumor cell concentration (L1210) of putrescine; type: functional, Mus musculus
# In short: (§1)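 BDF1 male mice bearing ip L1210 cells. Starting day 4, ip dosing with analogue, alone or with putrescine or spermidine, at the doses indicated. Killed 4 h after the final dose; tumour cells recovered by peritoneal lavage. Drug and polyamines quantified by HPLC, pmol/10^6 cells, mean of three determinations.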
# [4] = system: L1210; test: Effect of 25 mg/kg putrescine coadministered with 25 mg/kg compound on the tumor cell concentration (L1210) of spermine; type: functional, Mus musculus; in short: as §1
# [5] = system: L1210; test: Effect of 25 mg/kg putrescine coadministered with 25 mg/kg compound on the tumor cell concentration (L1210) of compound; type: functional, Mus musculus; in short: as §1
# [6] = system: L1210; test: Effect of 25 mg/kg putrescine coadministered with 25 mg/kg compound on the tumor cell concentration (L1210) of spermidine; type: functional, Mus musculus; in short: as §1
# [7] = system: L1210; test: Modulation of the antitumor activity against L1210 Leukemia at 25 mg/kg along with 25 mg/kg spermidine days 1-7, 1 dose / day; type: functional, Mus musculus
# [8] = system: L1210; test: Tested for the T/C (survival time treated /survival time control x 100) after intraperitoneal administration of 5 mg/kg in 10 E 5 L1210 cells on day 0; type: functional, Mus musculus
# In short: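 Male BDF1 mice, in groups of six, were inoculated ip with 10^5 L1210 cells on day 0. Tetrahydrochloride salts were given at 5 mg/kg every 3 h (×4) on days 3-5. T/C = survival time treated/survival time control × 100.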
# [9] = system: L1210; test: Effect of 25 mg/kg putrescine or spermidine coadministered with 25 mg/kg compound on the tumor cell concentration (L1210) of putrescine; type: functional, Mus musculus; in short: as §1
# [10] = system: L1210; test: Effect of 25 mg/kg putrescine or spermidine coadministered with 25 mg/kg compound on the tumor cell concentration (L1210) of spermidine; type: functional, Mus musculus; in short: as §1
# [11] = system: L1210; test: Effect of 25 mg/kg putrescine or spermidine coadministered with 25 mg/kg compound on the tumor cell concentration (L1210) of compound; type: functional, Mus musculus; in short: as §1
# [12] = system: L1210; test: Effect of 25 mg/kg putrescine or spermidine coadministered with 25 mg/kg compound on the tumor cell concentration (L1210) of spermine; type: functional, Mus musculus; in short: as §1
# [13] = system: L1210; test: Modulation of the antitumor activity against L1210 Leukemia by 25 mg/kg ip days 1-7, 1 dose/day; type: functional, Mus musculus; conditions: route intraperitoneal
# [14] = system: L1210; test: Modulation of the antitumor activity against L1210 Leukemia at 25 mg/kg along with 25 mg/kg putrescine days 1-7, 1 dose / day; type: functional, Mus musculus
# [15] = system: L1210; test: (§2) Antitumor activity against L1210 leukemia in BDF1 male mice at the dose of 5 mg/kg; type: functional, Mus musculus
# In short: (§3)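 L1210 leukemia, 10^5 cells inoculated ip into BDF1 male mice on day 0. Analogue given ip once daily on days 1-9; where stated, diallenylputrescine (PAO inhibitor) was co-given at 2.5 or 5.0 mg/kg. Mean survival time ± SD (n=5). %T/C = treated survival time/control survival time × 100.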
# [16] = system: L1210; test: as §2; type: functional, Mus musculus; set-up: unit not given here
# In short: (§4)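 BDF1 male mice were inoculated ip with 10^5 L1210 cells on day 0. Agents were given ip once daily on days 1-9, alone or with diallenylputrescine at 2.5 or 5.0 mg/kg. Mean survival time was reported ± SD (n=5). %T/C = treated survival/control survival × 100.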
# [17] = system: L1210; test: (§5) Antitumor activity against L1210 leukemia in BDF1 male mice at the dose of 5 mg/kg when given with 2.5 mg/kg of diallenylputrescine; type: functional, Mus musculus; in short: as §3
# [18] = system: L1210; test: as §5; type: functional, Mus musculus; in short: as §4; remark: listed apart in the source
# [19] = system: L1210; test: Tested for the T/C (survival time treated /survival time control x 100) after intraperitoneal administration of 25 mg/kg in 10 E 5 L1210 cells on day 0; type: functional, Mus musculus
# [20] = system: L1210; test: (§6) Antitumor activity against L1210 leukemia in BDF1 male mice at the dose of 10 mg/kg; type: functional, Mus musculus; in short: as §3
# [21] = system: L1210; test: (§7) Antitumor activity against L1210 leukemia in BDF1 male mice at the dose of 10 mg/kg when given with 5.0 mg/kg of diallenylputrescine; type: functional, Mus musculus; in short: as §3
# [22] = system: L1210; test: as §6; type: functional, Mus musculus; in short: as §4; remark: listed apart in the source
# [23] = system: L1210; test: (§8) Antitumor activity against L1210 leukemia in BDF1 male mice at the dose of 5 mg/kg when given with 5.0 mg/kg of diallenylputrescine; type: functional, Mus musculus; in short: as §4
# [24] = system: L1210; test: as §7; type: functional, Mus musculus; in short: as §4; remark: listed apart in the source
# [25] = system: L1210; test: as §8; type: functional, Mus musculus; in short: as §3; remark: listed apart in the source
# [26] = system: L1210; test: Effect of 25 mg/kg spermidine coadministered with 25 mg/kg compound on the tumor cell concentration (L1210) of spermine; type: functional, Mus musculus; in short: as §1
# [27] = system: L1210; test: Effect of 25 mg/kg spermidine coadministered with 25 mg/kg compound on the tumor cell concentration (L1210) of spermidine; type: functional, Mus musculus; in short: as §1
# [28] = system: L1210; test: Effect of 25 mg/kg spermidine coadministered with 25 mg/kg compound on the tumor cell concentration (L1210) of compound; type: functional, Mus musculus; in short: as §1
# [29] = system: L1210; test: Effect of 25 mg/kg spermidine coadministered with 25 mg/kg compound on the tumor cell concentration (L1210) of putrescine; type: functional, Mus musculus; in short: as §1
# [30] = molecular target: Peroxisomal N(1)-acetyl-spermine/spermidine oxidase (Mus musculus) (UniProt Q8C0L6); test: Tested for the in vivo inhibitory activity against polyamine oxidase in mice at a dose of 1 mg/kg; type: functional, organism-based; set-up: dose 1 mg/kg
# Sequence of Peroxisomal N(1)-acetyl-spermine/spermidine oxidase (Mus musculus) (Q8C0L6 whole entry): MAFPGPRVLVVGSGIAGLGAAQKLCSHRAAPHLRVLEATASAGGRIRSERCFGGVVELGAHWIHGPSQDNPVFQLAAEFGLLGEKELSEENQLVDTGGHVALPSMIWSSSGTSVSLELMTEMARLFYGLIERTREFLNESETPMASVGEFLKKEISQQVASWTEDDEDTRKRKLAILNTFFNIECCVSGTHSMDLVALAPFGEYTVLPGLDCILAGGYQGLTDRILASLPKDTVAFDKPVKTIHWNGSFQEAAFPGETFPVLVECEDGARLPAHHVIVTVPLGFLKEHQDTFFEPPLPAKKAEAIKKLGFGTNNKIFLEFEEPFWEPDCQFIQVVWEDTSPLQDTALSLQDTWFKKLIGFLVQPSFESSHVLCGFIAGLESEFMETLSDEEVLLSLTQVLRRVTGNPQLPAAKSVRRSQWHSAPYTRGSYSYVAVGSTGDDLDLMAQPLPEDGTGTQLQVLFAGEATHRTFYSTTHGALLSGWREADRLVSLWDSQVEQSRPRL
# In short: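 Mice received drug ip 24 h before sacrifice. Liver homogenised and polyamine oxidase activity assayed. Protein by Bradford method with BSA standard.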
smiles,measurement,setting,value
C=C=CCNCCCCNCC=C=C,T50,[1],1 min
CN(CCCN)CCCN,T/C,[2],inactive
CN(C)CCCNCCCN(C)C,T/C,[2],inactive
CN(CCCN)CCCCCCCCN(C)CCCN,T/C,[2],inactive
CNCCCNCCCNC,T/C,[2],inactive
NCCCCN.NCCCNCCCCCCCCNCCCN,Effect,[3],120 pM (10e6*cells)-1
same,Effect,[4],799 pM (10e6*cells)-1
same,Effect,[5],520 pM (10e6*cells)-1
same,Effect,[6],1060 pM (10e6*cells)-1
Cl.Cl.Cl.Cl.NCCCNCCCCCCCCNCCCN,Mean survival time,[7],8.3 days
same,T/C,[8],350%
same,Effect,[9],37.4 pM (10e6*cells)-1
same,Effect,[10],1711 pM (10e6*cells)-1
same,Effect,[11],580 pM (10e6*cells)-1
same,Effect,[12],1110 pM (10e6*cells)-1
same,Mean survival time,[13],16.2 days
same,Mean survival time,[14],15 days
NCCCSCCCN,T/C,[2],inactive
CNCCCCCCCCNC,T/C,[2],inactive
NCCCCCCCCNCCCN,T/C,[2],inactive
c1ccc(CNCCCNCCCCCCCCNCCCNCc2ccccc2)cc1,T/C,[2],inactive
NCCCCCCCN,T/C,[2],inactive
CC(N)CCNCCCCCCCCNCCC(C)N.Cl.Cl.Cl.Cl (centres undefined),T/C,[15],195%
same,Mean survival time,[16],13.3
same,T/C,[17],376%
same,T/C,[8],206%
same,Mean survival time,[18],25.6
NCCCNCCCN [NORSPERMIDINE],T/C,[19],179%
CCNCCCNCCCCCCCCNCCCNCC.Cl.Cl.Cl.Cl,T/C,[15],122%
same,T/C,[20],112%
same,Mean survival time,[16],9.8
same,T/C,[21],287%
same,T/C,[8],135%
same,Mean survival time,[22],9
same,Mean survival time,[23],11.4
same,Mean survival time,[24],23
same,T/C,[25],142%
NCCCCNCCCN.NCCCNCCCCCCCCNCCCN,Effect,[26],817 pM (10e6*cells)-1
same,Effect,[27],2174 pM (10e6*cells)-1
same,Effect,[28],114 pM (10e6*cells)-1
same,Effect,[29],51.7 pM (10e6*cells)-1
CCNCCCNCCCCCCCCNCCCN.Cl.Cl.Cl.Cl,T/C,[15],100%
same,T/C,[20],112%
same,Mean survival time,[16],7.6
same,T/C,[21],155%
same,T/C,[8],145%
same,Mean survival time,[22],9
same,Mean survival time,[23],8.4
same,Mean survival time,[24],12.4
same,T/C,[25],105%
CN(C)CCCNCCCCCCCCNCCCN(C)C,T/C,[2],inactive
NCCCS(=O)(=O)CCCN,T/C,[2],inactive
CNCCCNCCCCCCCCNCCCNC.Cl.Cl.Cl.Cl,T/C,[15],142%
same,T/C,[20],172%
same,Mean survival time,[16],11.4
same,T/C,[21],317%
same,T/C,[8],206%
same,Mean survival time,[22],13.8
same,Mean survival time,[23],12.6
same,Mean survival time,[24],25.4
same,T/C,[25],157%
C=C=CCNCCCNCCCCCCCCNCCCNCC=C=C.Cl.Cl.Cl.Cl,T50,[1],2 min
same,T/C,[2],inactive
same,PAO activity,[30],4.1 pM/min
CC(CCN)NCCCCCCCCNC(C)CCN (centres undefined),T/C,[2],inactive
NCCCCCCCCN,T/C,[2],inactive
NCCCNCCCOCCCNCCCN,T/C,[2],inactive
NCCCCSCCCN,T/C,[2],inactive
CCCCNCCCNCCCCCCCCNCCCNCCCC,T/C,[2],inactive
NCCCOCCCN,T/C,[2],inactive
CCCNCCCNCCCCCCCCNCCCNCCC,T/C,[2],inactive
C=C=CCNCCCNCCCNCC=C=C,T50,[1],4 min
same,T/C,[2],inactive
same,PAO activity (pM min-1 mg-1),[30],1
